Source: ChEMBL document CHEMBL3091303, “1,3-Dialkyl-substituted tetrahydropyrimido[1,2-f]purine-2,4-diones as multiple target drugs for the potential treatment of neurodegenerative diseases” (Bioorg Med Chem, 2013)

Legend:
[1] = molecular target: T1, Adenosine receptor A2b (Homo sapiens) (UniProt P29275); experiment: Displacement of [3H]PSB-603 from human adenosine A2B receptor relative to control; set-up: concentration or dose not given beside the values; details: concentration not given here
T1 sequence (whole entry): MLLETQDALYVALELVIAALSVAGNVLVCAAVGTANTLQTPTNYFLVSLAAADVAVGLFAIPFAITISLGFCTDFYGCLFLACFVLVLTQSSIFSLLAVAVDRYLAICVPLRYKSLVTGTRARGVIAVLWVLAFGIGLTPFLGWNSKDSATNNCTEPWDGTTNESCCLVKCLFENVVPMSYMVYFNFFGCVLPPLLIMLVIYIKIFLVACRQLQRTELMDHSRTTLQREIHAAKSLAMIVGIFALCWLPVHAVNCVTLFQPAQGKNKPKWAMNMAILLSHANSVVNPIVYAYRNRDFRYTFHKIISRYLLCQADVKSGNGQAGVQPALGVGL

Adenosine receptor A2a [2] = molecular target: Adenosine receptor A2a (Rattus norvegicus, UniProt P30543); experiment: Displacement of [3H]MSX-2 from adenosine A2A receptor in rat brain striatum; format: tissue-based
Sequence of Adenosine receptor A2a (Rattus norvegicus, UniProt P30543) (P30543 whole entry): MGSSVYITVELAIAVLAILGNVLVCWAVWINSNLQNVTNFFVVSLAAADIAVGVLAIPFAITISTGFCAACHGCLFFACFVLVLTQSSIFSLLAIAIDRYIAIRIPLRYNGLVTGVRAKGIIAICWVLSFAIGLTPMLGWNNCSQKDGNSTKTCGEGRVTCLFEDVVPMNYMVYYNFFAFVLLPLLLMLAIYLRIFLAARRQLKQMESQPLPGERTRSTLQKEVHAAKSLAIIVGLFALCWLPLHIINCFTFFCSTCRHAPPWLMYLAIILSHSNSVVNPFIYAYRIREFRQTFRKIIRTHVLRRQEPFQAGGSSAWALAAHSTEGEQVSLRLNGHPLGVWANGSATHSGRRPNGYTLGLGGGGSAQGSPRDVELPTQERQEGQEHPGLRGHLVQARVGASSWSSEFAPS

[3] = molecular target: T2, Amine oxidase [flavin-containing] A (Homo sapiens, UniProt P21397); experiment: Inhibition of human MAO-A
T2 sequence (P21397 whole entry): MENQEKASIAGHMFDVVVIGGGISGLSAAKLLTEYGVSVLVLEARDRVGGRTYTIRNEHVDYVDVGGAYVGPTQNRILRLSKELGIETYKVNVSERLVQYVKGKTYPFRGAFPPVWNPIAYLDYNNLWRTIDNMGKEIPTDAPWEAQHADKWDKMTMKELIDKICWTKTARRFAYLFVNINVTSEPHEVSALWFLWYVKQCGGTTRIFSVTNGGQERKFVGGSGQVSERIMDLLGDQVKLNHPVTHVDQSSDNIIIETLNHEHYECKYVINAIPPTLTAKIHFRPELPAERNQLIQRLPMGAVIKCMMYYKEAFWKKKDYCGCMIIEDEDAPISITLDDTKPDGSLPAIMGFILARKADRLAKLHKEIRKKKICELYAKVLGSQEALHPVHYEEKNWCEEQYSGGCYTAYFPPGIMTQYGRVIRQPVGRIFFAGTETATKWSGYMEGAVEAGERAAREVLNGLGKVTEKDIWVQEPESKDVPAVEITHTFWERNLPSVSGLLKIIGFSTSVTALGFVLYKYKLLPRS
Method in brief: (§1)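 Human MAO-A and MAO-B inhibition, screened first at a test concentration of 10 µM.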

[4] = molecular target: T3, MAO-A (amine oxidase [flavin-containing] A) (Homo sapiens, UniProt P21397); experiment: Inhibition of human MAO-A at 10 uM relative to control; method in brief: as §1
T3 sequence (P21397 whole entry): T2 sequence (P21397 whole entry)

[5] = molecular target: T4, Adenosine receptor A3 (Homo sapiens) (UniProt P0DMS8); experiment: Displacement of [3H]PSB-11 from human adenosine A3 receptor expressed in CHO cells relative to control; format: cell-based; set-up: concentration or dose not given beside the values; details: concentration not given here
T4 sequence (whole entry): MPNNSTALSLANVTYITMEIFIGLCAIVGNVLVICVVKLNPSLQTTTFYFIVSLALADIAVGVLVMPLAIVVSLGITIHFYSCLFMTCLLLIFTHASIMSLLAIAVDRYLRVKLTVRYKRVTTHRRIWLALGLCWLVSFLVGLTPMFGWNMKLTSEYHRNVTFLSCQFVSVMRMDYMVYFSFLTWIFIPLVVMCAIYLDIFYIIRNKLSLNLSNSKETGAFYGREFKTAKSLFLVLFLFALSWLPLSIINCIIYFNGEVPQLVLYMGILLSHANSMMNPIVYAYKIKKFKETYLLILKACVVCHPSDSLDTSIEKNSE

Adenosine receptor A2a [6] = molecular target: Adenosine receptor A2a (Homo sapiens, UniProt P29274); experiment: Displacement of [3H]MSX-2 from human adenosine A2A receptor expressed in CHO cells; format: cell-based
Sequence of Adenosine receptor A2a (Homo sapiens, UniProt P29274) (P29274 whole entry): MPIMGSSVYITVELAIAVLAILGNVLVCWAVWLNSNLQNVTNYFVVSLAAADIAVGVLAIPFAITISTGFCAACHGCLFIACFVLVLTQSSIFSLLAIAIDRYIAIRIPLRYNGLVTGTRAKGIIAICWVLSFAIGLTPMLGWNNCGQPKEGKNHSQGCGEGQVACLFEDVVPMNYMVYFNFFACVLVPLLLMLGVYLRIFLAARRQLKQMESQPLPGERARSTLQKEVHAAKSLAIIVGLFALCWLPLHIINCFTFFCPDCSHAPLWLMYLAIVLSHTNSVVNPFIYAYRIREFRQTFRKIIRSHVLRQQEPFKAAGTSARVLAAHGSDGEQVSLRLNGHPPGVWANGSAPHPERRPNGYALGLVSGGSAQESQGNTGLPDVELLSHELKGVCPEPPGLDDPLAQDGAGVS
Method in brief: (§2)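 Radioligand binding to human receptors recombinantly expressed in Chinese hamster ovary (CHO) cells. Results are Ki, or % inhibition of radioligand binding at the indicated concentration.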

Adenosine receptor A3 = molecular target: T5, Adenosine receptor A3 (Homo sapiens, UniProt P0DMS8); experiment: Displacement of [3H]PSB-11 from human adenosine A3 receptor expressed in CHO cells; format: cell-based
T5 sequence (P0DMS8 whole entry): T4 sequence (whole entry)

Adenosine receptor A1 [7] = molecular target: T6, Adenosine receptor A1 (Rattus norvegicus, UniProt P25099); experiment: Displacement of [3H]CCPA from adenosine A1 receptor in rat brain cortex; format: tissue-based
T6 sequence (P25099 whole entry): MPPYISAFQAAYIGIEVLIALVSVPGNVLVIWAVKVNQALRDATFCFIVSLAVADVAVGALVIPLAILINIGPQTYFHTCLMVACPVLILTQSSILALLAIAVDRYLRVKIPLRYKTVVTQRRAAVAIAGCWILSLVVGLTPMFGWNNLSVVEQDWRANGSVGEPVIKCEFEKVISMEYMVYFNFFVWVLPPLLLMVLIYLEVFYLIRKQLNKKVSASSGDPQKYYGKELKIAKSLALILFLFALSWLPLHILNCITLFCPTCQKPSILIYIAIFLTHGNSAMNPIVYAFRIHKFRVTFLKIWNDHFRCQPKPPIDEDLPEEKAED
Method in brief: (§3)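 Radioligand binding to rat A1 receptors in rat brain cortical membrane preparations. Values are given as Ki, or as % inhibition of radioligand binding at the indicated concentration.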

Adenosine receptor A2b = molecular target: T7, Adenosine receptor A2b (Homo sapiens, UniProt P29275); experiment: Displacement of [3H]PSB-603 from human adenosine A2B receptor
T7 sequence (P29275 whole entry): T1 sequence (whole entry)

[8] = molecular target: T8, Amine oxidase [flavin-containing] B (Homo sapiens, UniProt P27338); experiment: Inhibition of human MAO-B
T8 sequence (P27338 whole entry): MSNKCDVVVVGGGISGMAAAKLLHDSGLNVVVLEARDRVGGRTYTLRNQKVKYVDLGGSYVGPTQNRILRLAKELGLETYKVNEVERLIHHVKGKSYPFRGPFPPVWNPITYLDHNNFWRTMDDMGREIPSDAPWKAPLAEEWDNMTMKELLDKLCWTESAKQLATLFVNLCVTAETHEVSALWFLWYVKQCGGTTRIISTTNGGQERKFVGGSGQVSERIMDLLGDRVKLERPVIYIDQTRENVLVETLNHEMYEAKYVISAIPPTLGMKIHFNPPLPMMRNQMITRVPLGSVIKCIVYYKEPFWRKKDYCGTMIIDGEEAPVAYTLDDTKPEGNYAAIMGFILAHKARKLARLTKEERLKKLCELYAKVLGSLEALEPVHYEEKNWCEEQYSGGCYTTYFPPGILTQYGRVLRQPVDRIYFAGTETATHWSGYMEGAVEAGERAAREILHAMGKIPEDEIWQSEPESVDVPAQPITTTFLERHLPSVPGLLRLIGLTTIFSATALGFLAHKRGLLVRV

[9] = molecular target: T9, MAO-B (amine oxidase [flavin-containing] B) (Homo sapiens, UniProt P27338); experiment: Inhibition of human MAO-B at 10 uM relative to control; method in brief: as §1
T9 sequence (P27338 whole entry): T8 sequence (P27338 whole entry)

[10] = molecular target: T10, Adenosine receptor A1 (Rattus norvegicus) (UniProt P25099); experiment: Displacement of [3H]CCPA from adenosine A1 receptor in rat brain cortex relative to control; format: tissue-based; set-up: concentration or dose not given beside the values; details: concentration not given here; method in brief: as §3
T10 sequence (whole entry): T6 sequence (P25099 whole entry)

Adenosine receptor A1 [11] = molecular target: T11, Adenosine receptor A1 (Homo sapiens, UniProt P30542); experiment: Displacement of [3H]CCPA from human adenosine A1 receptor expressed in CHO cells; format: cell-based; method in brief: as §2
T11 sequence (P30542 whole entry): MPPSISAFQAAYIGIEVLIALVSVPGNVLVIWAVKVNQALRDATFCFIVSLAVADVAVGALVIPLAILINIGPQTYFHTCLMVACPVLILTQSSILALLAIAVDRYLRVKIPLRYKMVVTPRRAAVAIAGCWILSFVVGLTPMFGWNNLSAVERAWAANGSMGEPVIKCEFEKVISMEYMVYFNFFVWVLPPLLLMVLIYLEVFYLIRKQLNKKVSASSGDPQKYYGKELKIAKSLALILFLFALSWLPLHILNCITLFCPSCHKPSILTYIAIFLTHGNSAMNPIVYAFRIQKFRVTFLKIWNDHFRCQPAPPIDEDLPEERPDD

SMILES	inhibition [1]	Ki (Adenosine receptor A2a [2])	IC50 [3]	inhibition at 10 µM [4]	inhibition [5]	Ki (Adenosine receptor A2a [6])	Ki (Adenosine receptor A3)	Ki (Adenosine receptor A1 [7])	Ki (Adenosine receptor A2b)	IC50 [8]	inhibition at 10 µM [9]	inhibition [10]	Ki (Adenosine receptor A1 [11])
Cn1c(=O)c2c(nc3n2CCCN3CCc2cccc(Cl)c2)n(C)c1=O	1%	0.166 µM	> 10 µM	-4%	43%	1.35 µM	> 10 µM	1.76 µM	> 1 µM	1.35 µM			
Cn1c(=O)c2c(nc3n2CCCN3CC(=O)N2CCN(Cc3ccccc3)CC2)n(C)c1=O	-7%	14 µM	> 10 µM	4%	23%		> 0.3 µM	> 1.5 µM	> 0.3 µM	10 µM	55%	0%	
C#CCn1c(=O)c2c(nc3n2CCCN3C2CCC2)n(C)c1=O		0.38 µM			13%	0.231 µM	> 10 µM	1.07 µM	3.97 µM	> 10 µM	19%		0.866 µM
CCn1c(=O)c2c(nc3n2CCCN3CCc2ccc(OC)c(OC)c2)n(CC)c1=O	15%	1.88 µM	> 10 µM	4%	32%		> 10 µM	> 10 µM	> 1 µM	5.87 µM		35%	
CCn1c(=O)c2c(nc3n2CCCN3c2ccc(O)cc2)n(CC)c1=O	22%	10.9 µM	> 10 µM	11%	29%		> 10 µM	> 10 µM	> 1 µM	10 µM	56%	30%	
CCCn1c(=O)c2c(nc3n2CCCN3CC(=O)N2CCN(Cc3ccccc3)CC2)n(CCC)c1=O	0%	8.22 µM			28%		> 1 µM	> 1.5 µM	> 1 µM	> 10 µM	15%	17%	
CCCn1c(=O)c2c(nc3n2CCCN3CC(=O)N2CCN(Cc3ccc(C(F)(F)F)cc3)CC2)n(CCC)c1=O	15%	7.31 µM	> 10 µM	5%			0.541 µM	> 1.5 µM	> 1 µM	2.98 µM		23%	
Cn1c(=O)c2c(nc3n2CCCN3c2ccc(Cl)c(Cl)c2)n(C)c1=O	3%	4.7 µM	> 10 µM	12%	12%		> 1 µM	> 10 µM	> 1 µM	10 µM	50%	28%	
Cn1c(=O)c2c(nc3n2CCCN3CCc2ccc(Cl)c(Cl)c2)n(C)c1=O	10%	0.78 µM	> 10 µM	-2%	23%	5.25 µM	> 10 µM	7.24 µM	> 1 µM	0.0869 µM			
Cn1c(=O)c2c(nc3n2CCCN3CCc2ccc(Cl)cc2)n(C)c1=O	8%	0.515 µM	> 10 µM	4%	38%	5.61 µM	> 10 µM	3.03 µM	> 1 µM	0.624 µM			
CCn1c(=O)c2c(nc3n2CCCN3CCc2cc(OC)c(OC)c(OC)c2)n(CC)c1=O	6%	3.87 µM			24%		> 10 µM	> 10 µM	> 1 µM	> 10 µM	25%	14%	
